Compound activity deposited in PubChem by Broad Institute.
PvdQ acylase – P. aeruginosa PvdQ acylase inhibitors, primary screen, biochemical, fluorescence, plate reader and imaging, single point; PvdQ acylase [Pseudomonas aeruginosa LESB58]; actives 0.063% (n = 340,000); AID 488965, 2010; purified PvdQ acylase; inhibition, % at 10 µM; in the data active = inhibition above about 30%, passing the limit was not always enough
CAL PDZ FP-1 – CAL PDZ peptide-binding inhibitors, primary screen, biochemical, fluorescence polarization, Cer-tagged CAL PDZ, HTS; purified CAL PDZ, TMR-peptide fluorescence polarization, 1 h; inhibition, % at 20 µM; actives 0.02% (n = 330,000);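 active = highest replicate inhibition of at least 40%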
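Test system: purified CerCALP PDZ construct; Compound dosing: one concentration, 20 µM compound; Also added: TMR-labelled reporter peptide T*-PRC34 bound in PDZ groove; Read-out: inhibition from polarization loss; Controls: unlabelled peptide and DMSO controls; Signal: FP readout, S and P plane fluorescence; Incubation: 1 h at RT.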
CAL PDZ FP-2 – untagged CAL PDZ binding inhibitors, primary screen, biochemical, fluorescence polarization, HTS | inhibition, % at 24.9 µM | actives 0.92% (n = 300,000) | AID 602252, 2012 | purified CAL PDZ, TMR-peptide fluorescence polarization, 1 h | Golgi-associated PDZ and coiled-coil motif-containing protein (Homo sapiens), Q9HD26;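 active = mean inhibition of at least 30% with at least half of replicates also reaching 30%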
miR-122 sensor – miR-122 Renilla sensor signal increase in Huh7, primary screen, miR-122 inhibitor project, cell-based, single point, plate reader; Huh7 miR-122 Renilla luciferase sensor, 48 h; neutral wells = 0, positive control = 100; activation (reporter increase), % at 12.5 µM; actives 0.3% (n = 340,000); AID 602342, 2012;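 active = mean replicate activation score at least 90 and every replicate individually at or above 90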;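 note: higher luciferase means less miR-122 activity so hits act as miR-122 inhibitors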
Of the large screens only hits and unclear results are named; the others gave an inactive call; [ ] = another dose, or the depositor's remark. A selection: hits, their analogues and other compounds. The true share with any hit is near 0.95%.

Cn1c(N)c(C(=O)CSc2nnnn2-c2ccccc2)c(=O)n(C)c1=O	none
COc1ccc(OCCCC(=O)NNC(=O)CCN2CCN(c3ccccc3)CC2)cc1	none (no result: miR-122 sensor)
Nc1nonc1-n1nnc(C(=O)N/N=C/c2ccccn2)c1CNc1ccccc1	CAL PDZ FP-2 131.1
COc1ccc(C(C)(C)C)cc1NS(=O)(=O)c1cccc2cccnc12	miR-122 sensor 117
Cc1ccc(-c2nn(CC(=O)NCc3cc(-c4nn(C)c(=O)c5ccccc45)ccc3C)c(=O)c3ccccc23)cc1	CAL PDZ FP-2 40 (no result: CAL PDZ FP-1)
O=C(NNC(=O)c1ccccc1[N+](=O)[O-])c1csc(N2CCOCC2)n1	CAL PDZ FP-2 49
Clc1ccc(CSc2nnc(-c3cccnc3)n2Cc2ccco2)c(Cl)c1	none
C[C@@H]1CCCCO[C@@H](CN(C)Cc2ccc(C(=O)O)cc2)[C@@H](C)CN([C@H](C)CO)C(=O)c2cc(NS(=O)(=O)c3cn(C)cn3)ccc2O1	none (no result: PvdQ acylase, CAL PDZ FP-1, CAL PDZ FP-2)
Nc1nc(C2CCCN2S(=O)(=O)c2ccc(Cl)cc2)cs1 (stereo not given)	CAL PDZ FP-2 45.7
C[C@@H]1CN([C@@H](C)CO)C(=O)CCCn2cc(nn2)CO[C@H]1CN(C)Cc1ccc(Cl)c(Cl)c1	none (no result: PvdQ acylase, CAL PDZ FP-1, CAL PDZ FP-2)
CCOC(=O)C1(Cc2cccc(Cl)c2)CCCN(C(=O)c2ccnn2C)C1 (stereo not given)	CAL PDZ FP-2 41
Cc1ccc(NC(=O)C2CCN(C(=O)NC3CCCCC3)CC2)cc1	none
Cc1cc(C)c(/C=N/NC(=O)c2nnn(-c3nonc3N)c2CN2CCC(C)CC2)c(C)c1	CAL PDZ FP-2 37.7
CN1C(=S)SC(C)(C)C1/[N+]([O-])=C/c1cccnc1 (stereo not given)	CAL PDZ FP-2 123 (no result: CAL PDZ FP-1)
C=CCNC(=S)NNC(=O)c1ccc(C)c(Cl)c1	CAL PDZ FP-2 67
CC(C)(C)c1ccc(C(=O)C2CCCN(C(=O)c3ccccn3)C2)cc1 (stereo not given)	none
O=C(CN(C1CCCCC1)S(=O)(=O)c1ccccc1)NCc1cccnc1	none (no result: miR-122 sensor)
N#Cc1cccc(S(=O)(=O)NCC(=O)NCCCc2ccccc2)c1	none (no result: CAL PDZ FP-2)
Cc1cc(C)c(C)c(S(=O)(=O)NC2CCN(Cc3ccccc3)CC2)c1C	miR-122 sensor 216 (no result: CAL PDZ FP-2)
CCOc1ccc(NC2=NC(C)(C)N=C(N)N2)cc1	none
CCCn1nnc(NC(=O)c2ccc3c(c2)OCO3)n1	CAL PDZ FP-2 103 (no result: miR-122 sensor)
O=C(NCc1ccccc1)c1cc2ccccc2oc1=O	CAL PDZ FP-2 67.9
CC1CC1C(=O)N1CCN(S(=O)(=O)c2cc(C(F)(F)F)cc(C(F)(F)F)c2)CC1 (stereo not given)	CAL PDZ FP-2 76
CNC(=O)CN1C(=O)COc2ccc(S(=O)(=O)N3CCCCCC3)cc21	none
CCOC(=O)Nc1ccc(C(=O)/C=C/c2ccccc2)cc1	CAL PDZ FP-2 79
COc1ccc(S(=O)(=O)NCCSC(C)(C)C)c(Cl)c1Cl	miR-122 sensor 253
O=C(Nc1ccccc1F)c1cc(Cl)sc1Cl	none (no result: CAL PDZ FP-1)
COc1ccc(CNc2nc3nc(-c4ccccc4)cc(=O)n3[nH]2)cc1OC	CAL PDZ FP-2 40
O=C1C(Br)=C(c2ccccc2)C(c2ccccc2)=C1c1ccccc1	none
O=C1CSC(c2ccc([N+](=O)[O-])cc2)N1CCN1CCCCC1 (stereo not given)	CAL PDZ FP-2 44.0 (no result: miR-122 sensor)
FC(F)Sc1ccc(NC(=S)NCC2CCCCC2)cc1	none (no result: miR-122 sensor)
C=CCn1c(-c2cccc3ccccc23)n[nH]c1=S	CAL PDZ FP-2 50
CC(C)CNC(=O)NC(=O)COC(=O)COc1ccc(Cl)cc1Cl	CAL PDZ FP-2 45
N#Cc1cc(-c2ccccc2)cnc1Cl	PvdQ acylase 37
CC(C)(C)C(=O)Nc1ccnn1C1CCN(C(=O)c2ccc(Cl)cc2F)CC1	CAL PDZ FP-2 44
COc1ccccc1C(=O)Nc1ccc2c(c1)CCCN2C(=O)c1cccs1	none
CCCc1cc(C(=O)N2CCCC(Cc3cccc(Cl)c3)(C(=O)OCC)C2)n(C)n1 (stereo not given)	none
CCCN(CC(=O)Nc1ccccc1C)C(=O)CCCc1c[nH]c2ccccc12	CAL PDZ FP-2 132
CC(C)CN1CCC(=O)NC1=S	none (no result: CAL PDZ FP-2)
COc1ccc(Cc2nc3ccc(C(=O)N(C)C(C)c4ccon4)cc3o2)cc1 (stereo not given)	CAL PDZ FP-2 34
CCOC(=O)c1sc2nc(C)nc(NCCc3ccc(S(N)(=O)=O)cc3)c2c1C	none
COc1ccc(-c2cc(C(=O)O)sc2C)cc1	CAL PDZ FP-2 44 (no result: miR-122 sensor)
CCC(C)(C)NC(=O)CN(Cc1cccs1)C(=O)CCC(=O)Nc1nccs1	none (no result: miR-122 sensor)
Cc1c(NC(=O)NC2CCCCC2)cccc1[N+](=O)[O-]	miR-122 sensor 157 (no result: CAL PDZ FP-2)
CCOc1ccc(N(C(C)C(=O)N2CCOCC2)S(C)(=O)=O)cc1 (stereo not given)	none
NS(=O)(=O)c1cccc(NC(=O)COC(=O)/C(=C/c2cccs2)c2cccs2)c1	none (no result: miR-122 sensor)
CN1CCC(C(=O)N2CCCC(C(=O)c3ccc4c5c(cccc35)CC4)C2)CC1 (stereo not given)	none (no result: miR-122 sensor)
CNC(=O)c1cn(-c2ccc(Cl)cc2)c(=O)c2ccccc12	CAL PDZ FP-2 48 (no result: CAL PDZ FP-1, miR-122 sensor)
O=C(O)c1ccc(Cl)c(S(=O)(=O)Nc2ccc(S(=O)(=O)N3CCCC3)cc2)c1	none
COc1ccc(OC)c(NC(=O)N2CCCC(C(=O)c3ccccc3OC)C2)c1 (stereo not given)	CAL PDZ FP-2 77
Cc1ccc(SCC(=O)Nc2c(Br)cnn2C)cc1	none
CC1CCCN(C(=O)Cn2nnc(-c3cccnc3)n2)C1 (stereo not given)	miR-122 sensor 91
COc1ccc(C(=O)Nc2ccccc2C(=O)Nc2ccccn2)cc1	none
Cc1ccc(N/N=C(\C#N)C(=N)N2CCCCCC2)cc1	CAL PDZ FP-2 30 (no result: miR-122 sensor)
C=CCC1Cc2c(Br)cccc2C(CC=C)N1 (stereo not given)	none (no result: CAL PDZ FP-2, miR-122 sensor)
C[C@@H]1CN([C@H](C)CO)C(=O)c2cccc(N(C)C)c2O[C@H]1CN(C)C(=O)Nc1ccccc1	miR-122 sensor 124.5[16.7 µM] (no result: PvdQ acylase, CAL PDZ FP-1, CAL PDZ FP-2)
O=c1[nH]c(=S)[nH]c2c1C(c1ccc(Br)cc1)c1c([nH]c(=S)[nH]c1=O)O2	CAL PDZ FP-2 31 (no result: CAL PDZ FP-1)
O=C(NNC(=O)c1cccc(C(F)(F)F)c1)c1ccc(-n2cnnn2)cc1	CAL PDZ FP-2 92
C[C@H]1CN([C@@H](C)CO)C(=O)c2cc(NS(=O)(=O)c3ccccc3)ccc2O[C@H]1CN(C)C(=O)Nc1ccc2c(c1)OCO2	none (no result: PvdQ acylase, CAL PDZ FP-1, CAL PDZ FP-2)
COc1ccc(OC(C)C(=O)NCc2cccnc2)cc1 (stereo not given)	CAL PDZ FP-2 46 (no result: CAL PDZ FP-1)
O=C(NNS(=O)(=O)c1ccc(F)cc1)C1CC(c2cccnc2)=NO1 (stereo not given)	CAL PDZ FP-2 74
COc1ccc(/C=N/NC(=S)NCC2CCCO2)cc1 (stereo not given)	none (no result: miR-122 sensor)
